# Rows were chosen to be rich in hits. Some 3.8% of all compounds tested hit in one or more screens of this group.
# OX1R antag-1: antagonists of human orexin 1 receptor (OX1R). Orexin/Hypocretin receptor type 1 (Homo sapiens), O43613. OX1R-expressing cells, FRET antagonist read-out. 1.8% of 330,000 active. inhibition, % at 6.6 µM; in the data active means inhibition mostly above about 38%, no sharp cut-off; inactive means mostly below about 40%
# Target sequence (O43613 whole entry, looked up): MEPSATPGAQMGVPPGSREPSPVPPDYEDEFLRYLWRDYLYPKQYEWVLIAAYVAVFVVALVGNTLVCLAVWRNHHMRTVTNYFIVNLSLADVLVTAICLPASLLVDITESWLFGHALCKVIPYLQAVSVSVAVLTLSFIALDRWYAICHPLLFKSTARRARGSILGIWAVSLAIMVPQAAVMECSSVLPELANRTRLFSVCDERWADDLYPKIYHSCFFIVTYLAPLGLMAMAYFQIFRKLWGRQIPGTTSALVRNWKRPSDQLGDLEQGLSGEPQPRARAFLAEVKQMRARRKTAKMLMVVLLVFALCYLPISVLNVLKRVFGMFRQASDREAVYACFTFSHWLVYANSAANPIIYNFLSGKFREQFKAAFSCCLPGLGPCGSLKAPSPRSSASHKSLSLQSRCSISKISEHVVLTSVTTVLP
# GPR7 antag: GPR7 receptor antagonists, primary screen, cell-based, fluorescence, single concentration; 1.1% of 290,000 active; inhibition, % at 4.4 µM; GPR7-expressing cells, fluorescence antagonist assay; Neuropeptides B/W receptor type 1 (Homo sapiens), P48145; in the data active means inhibition above about 16%, passing the limit was not always enough;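 further: cells stimulated with the agonist NPW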
# OX1R antag-2: OX1R (HCRTR1) antagonists, primary screen, fluorescence, CHO/OX1R cells, Fluo-8 calcium, orexin A | Orexin/Hypocretin receptor type 1 (Homo sapiens), O43613 | Fluo-8 calcium fluorescence | inhibition, % at 5 µM | 0.43% of 330,000 active | AID 434989, 2010;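 active means inhibition above its plate's threshold, mean inhibition of all tested compounds on the plate plus 3 SD, cut at about 37% in these data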
# CHO parental Ca: ATP-evoked calcium signal inhibitors, parental CHO, primary screen, counter-screen for OX1R antagonist project, cell-based, fluorescence, Fluo-8 calcium dye | parental CHO-K1, ATP-induced calcium, Fluo-8 fluorescence | inhibition, % at 5.6 µM | 0.63% of 330,000 active | AID 463079, 2010;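 active means inhibition above that plate's mean sample inhibition plus 3 SD, cut at about 26% in these data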
#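 Test system: untransfected parental CHO cell line. Compound: one dose, 5.6 µM nominal. Detection: intracellular calcium via Fluo-8 no-wash fluorescent dye. Measure: % inhibition. Benchmarks: ATP-challenged DMSO wells low, unchallenged DMSO wells high.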
# MPTP inh: mitochondrial permeability transition pore inhibitors, primary screen, biochemical, isolated mouse mitochondria, absorbance; Ca2+ swelling absorbance, 30 min; inhibition, % at 10 µM; 1.4% of 360,000 active; AID 602449, 2012;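 active means inhibition of 50% or more, scaled per plate between neutral and stimulator controls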
# MPTP counter: fluorescence retest of MPTP screen hits in isolated mitochondria, single concentration; shares compounds with MPTP inh; 78% of 5,000 active; AID 624504, 2012; inhibition, % at 10 µM; membrane potential, Rhodamine 123 fluorescence; in the data active means inhibition above about 22%
# MPTP abs DR: mitochondrial permeability transition pore inhibitors, dose response, biochemical, absorbance, uHTS hits. shares compounds with MPTP inh. isolated mitochondria swelling. IC50, µM. 58% of 780 active. AID 651561, 2012; in the data active means IC50 below about 20 µM
# MPTP counter DR: fluorescent counter-screen in isolated mitochondria, dose response, counter-screen for MPTP inhibitor project, biochemical, fluorescence, uHTS hits. shares compounds with MPTP inh. isolated mitochondria counterscreen, fluorescence read-out. IC50, µM. 49% of 780 active. AID 651564, 2012; in the data active means IC50 below about 80 µM
# Numbers stand for hits; n = inactive; x = not tested or not shown.
SMILES,OX1R antag-1,GPR7 antag,OX1R antag-2,CHO parental Ca,MPTP inh,MPTP counter,others
CCOc1ccccc1N1CCN(C(=O)c2cc(S(=O)(=O)N(C)C)ccc2N2CCCC2)CC1,n,x,n,n,n,x,
CCOC(=O)c1cc(-c2cccc([N+](=O)[O-])c2)on1,n,n,n,n,n,x,
CCCCOc1ccc(C(=O)OC2CC(C)N(C)CC2C)cc1 (configuration not stated),n,n,n,n,83.1,n,MPTP abs DR=9.67;MPTP counter DR=74.4
Cc1ccc2[nH]c3nc(N/N=C/c4cccc(O)c4)nnc3c2c1,n,n,n,n,n,x,
O=C(Nc1cccc(C(F)(F)F)c1)C12CC3CC(CC(C3)C1)C2,n,n,n,n,64,43,
COc1ccc(C)cc1Nc1n[n+](-c2ccccc2)c(-c2c(OC)ccc3ccccc23)s1,n,x,n,n,100,105,
CCN(CCO)C(=O)c1ccc2nc(Cc3cccc(Cl)c3)oc2c1,n,n,n,n,n,x,
O=C1NC[C@H](CCCCN2C[C@H](Cc3ccc(O)cc3)N(CCC3CCCCC3)C(=O)C2=O)N(CCc2ccc(O)cc2)C1=O,x,x,x,x,n,x,
Oc1nc(Nc2ccc(Cl)cc2Cl)sc1/C=C1\C=Nc2ccccc21,n,n,n,n,95.5,58.1,
CN1N=C(C(=O)N=c2sc3ccccc3n2C)CCC1=O,x,x,x,x,n,x,
O=C(NC(NNc1ccc([N+](=O)[O-])cc1)(C(F)(F)F)C(F)(F)F)c1ccc(Cl)cc1,n,n,n,n,98.0,78.3,
O=C(Nc1ccc(Cl)cc1)OCc1ccccn1,n,n,n,40.2,90.8,85.0,
CC(C)(C)C1CCc2c(sc(NC(=O)CSc3ncn[nH]3)c2C#N)C1 (configuration not stated),n,n,n,n,52,66,
CC(=O)N1c2ccc(S(=O)(=O)NCCC(=O)Nc3ncccc3C)cc2CC1C (configuration not stated),n,n,n,n,n,x,
O=C(CSc1ccc(C(F)(F)F)cc1[N+](=O)[O-])Nc1ccc2ccccc2c1,n,n,n,n,74.5,n,MPTP abs DR=n;MPTP counter DR=n
CN1CCC(C)(C(=O)Nc2cccc(Oc3ccccc3)c2)C1 (configuration not stated),x,x,x,x,n,x,
COc1ccc(NC(=O)NC23CC4(C)CC(C)(CC(C)(C4)C2)C3)cc1,n,n,n,n,97,48,
CCOC(=O)c1cc(-c2ccccc2)sc1NC(=O)C(C)OC(=O)c1cccnc1OCC (configuration not stated),n,n,n,n,68,n,MPTP abs DR=n;MPTP counter DR=n
O=S(=O)(NCCN1CCOCC1)c1ccc(Oc2ccccc2Cl)cc1,n,n,n,n,75,35,
CC(C)(C)CC(C)(C)N=C1NS(=O)(=O)c2cc([N+](=O)[O-])ccc21,n,n,n,n,n,x,
O=C(N/N=C/c1cccc(OCC(=O)N2CCCC2)c1)C(=O)Nc1ccccc1F,n,n,n,n,n,x,
CCOC(=O)c1c(/N=C/c2cc(C)ccc2O)sc2c1CCN(C)C2,n,n,n,n,85.1,n,MPTP abs DR=n;MPTP counter DR=76
O=C(Cn1c(=O)cnc2ccccc21)N1CCN(S(=O)(=O)c2ccccc2Br)CC1,n,x,n,n,n,x,
O=S(=O)(c1ccccc1)N1CCC(O)(CSc2ccc(Cl)cc2)CC1,n,n,46,62,98,84,
Cc1sc2ncnc(NC3CCN(Cc4ccccc4)CC3)c2c1C,n,n,n,n,90.8,71.4,
SMILES,OX1R antag-1,GPR7 antag,OX1R antag-2,CHO parental Ca,MPTP inh,MPTP counter,others
COc1cccc(OCc2cc(C(=O)N3CCC(c4ccncc4)CC3)no2)c1,n,n,n,n,80,75,
CC(C)(C)C(=O)NC(=S)NNC(=O)C(c1ccccc1)c1ccccc1,n,89.8,92.7,79.5,92.2,n,
COc1ccc(C=C2SC(=S)NC2=O)cc1,x,x,x,x,n,x,
CCOC(=O)c1c(NC(=O)C(NCCN(C)C)c2ccccc2)sc2c1CCCC2 (configuration not stated),n,n,n,n,81.4,n,
CCN1CCN(c2nc(N)c([N+](=O)[O-])c(Nc3ccc(C)c(C)c3)n2)CC1,n,n,n,n,81,n,MPTP abs DR=n;MPTP counter DR=77
O=C(NCc1cccnc1)Nc1cc(Cl)cc(Cl)c1,n,n,n,n,85.4,85.5,
O=C(N/N=C/c1cc(Br)cc(Br)c1O)c1cccc(S(=O)(=O)N2CCOCC2)c1,n,n,n,n,69.0,n,
O=C(C1CCN(Cc2nc(Cc3cccc(F)c3)no2)CC1)N1CCOCC1,n,n,n,n,n,x,
CCc1ccc(NC(=O)c2ccc3c(=O)n4c(nc3c2)CCCCC4)cc1,n,n,n,n,n,x,
CCCCN(C(=O)Cn1nnc2ccccc21)C(C(=O)NCCOC)c1cccs1 (configuration not stated),n,n,n,n,n,x,
COc1cccc(C(=O)NNC2=C(C(=O)C(F)(F)F)CCC2)c1,n,n,n,n,63,45,
O=C(Cc1ccc(F)cc1)Nc1nc(-c2ccc(F)cc2)cs1,n,n,n,n,n,x,
C=CCN1C=C2C(=O)C(C)(OC(=O)c3ccco3)C(=O)C(C=C)=C2C=C1C1CC1 (configuration not stated),n,x,n,n,x,x,
O=C(Nc1ccncc1)c1ccc(Cl)c(S(=O)(=O)N2CCCCC2)c1,n,x,n,n,n,x,
COc1ccc(NC(=O)CSc2nnc(Cn3cnc4ccccc43)o2)cc1,n,n,n,n,n,x,
CC(C)Nc1nc(NCCOc2ccccc2Cl)c2sc(-c3ccccc3)cc2n1,x,x,x,x,60.1,105.0,
CC(=O)CCc1ccc(OCC(O)CNCCOc2ccc(C)cc2)cc1 (configuration not stated),n,n,n,n,73.8,n,MPTP abs DR=n;MPTP counter DR=n
O=C(CSc1nc2ccc(Cl)cc2[nH]1)NC1CCCc2ccccc21 (configuration not stated),73,n,n,n,63,62,
Cc1nn(CCCC(=O)Nc2cc(Oc3ccccc3)cc([N+](=O)[O-])c2)c(C)c1[N+](=O)[O-],n,n,n,n,n,x,
COc1ccc([C@H]2C[C@H](O)[C@@H](n3cc(C4CC4)nn3)CN2C(=O)c2cccs2)cc1,x,x,x,x,n,x,
CSC(=Nc1ccc(Cl)cc1)N[n+]1ccccc1,n,n,n,n,n,x,
c1ccc(CSc2nnc3ccc(-c4ccncc4)nn23)cc1,n,n,n,n,n,x,
COc1ccc(C)cc1NS(=O)(=O)c1ccc(NC(=O)CN(c2cc([N+](=O)[O-])ccc2C)S(C)(=O)=O)cc1,n,n,n,n,n,x,
N#C/C(=N\Nc1ccc(S(=O)(=O)N2CCCCC2)cc1)C(N)=S,n,n,n,n,79,79,
CC(=O)Nc1nnc(Cc2c[nH]c3ccccc23)s1,n,n,n,n,n,x,
Cc1sc2ncnc(N/N=C/c3cccc(O)c3)c2c1C,n,n,n,n,n,x,

# Compound activity: PubChem, several laboratories
